Laboratory results reported in ChEMBL document CHEMBL1629532, “Design, synthesis, and structure-activity relationships of 3-ethynyl-1H-indazoles as inhibitors of the phosphatidylinositol 3-kinase signaling pathway” (J Med Chem, 2010).
Active and inactive are the calls of the source. No cut-off for these calls is given here.

Tests used:
U-87MG ATCC = assay: Growth inhibition of human U87 cells grown as spheroids assessed reduction in decrease in spheroid volumes reated consecutively for 6 days by hanging drop method; assay type: functional, cell-based
How it was run: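 U87 glioblastoma spheroids formed by hanging drop, 200 cells per 20 µl drop, inverted for 5 days in a humidity chamber. Spheroids moved onto 1% low-melt agarose-coated wells. Compound or DMSO added every 24 h for 6 days. Volume (µm³) calculated from length and width measured with an optical micrometer. Four independent experiments.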

Liver microsomes = assay: Metabolic stability in rat liver microsomes; assay type: ADME, Microsome
How it was run: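 Rat liver microsomes (1 mg/ml protein) with 4µM compound in 50mM phosphate pH 7.2. Pre-incubated 5 min at 37.5 °C, then started with 2mM NADPH and run 1 h. Samples taken every 15 min, quenched in methanol with internal standard, analyzed by LC-MS. Duplicate runs alongside two control compounds of known half-life. Half-life reported.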

[1] = tested on: Proto-oncogene tyrosine-protein kinase receptor Ret (Homo sapiens), P07949 [Y791F]; assay: Inhibition of RET Y791F mutant at 10 uM
[2] = molecular target: Vascular endothelial growth factor receptor 3 (Homo sapiens) (UniProt P35916); assay: Inhibition of FLT4 at 10 uM
[3] = molecular target: Maternal embryonic leucine zipper kinase (Homo sapiens) (UniProt Q14680); assay: Inhibition of MELK at 10 uM
[4] = molecular target: Interleukin-1 receptor-associated kinase 1 (Homo sapiens) (UniProt P51617); assay: Inhibition of IRAK1 at 10 uM
[5] = molecular target: Mitogen-activated protein kinase 8 (Homo sapiens) (UniProt P45983); assay: Inhibition of JNK1 at 10 uM
[6] = molecular target: Myosin light chain kinase 2, skeletal/cardiac muscle (Homo sapiens) (UniProt Q9H1R3); assay: Inhibition of MYLK2 at 10 uM
[7] = molecular target: Dual specificity protein kinase CLK2 (Homo sapiens) (UniProt P49760); assay: Inhibition of CLK2 at 10 uM
[8] = molecular target: Mitogen-activated protein kinase kinase kinase kinase 4 (Homo sapiens) (UniProt O95819); assay: Inhibition of MAP4K4 at 10 uM
[9] = tested on: Leucine-rich repeat serine/threonine-protein kinase 2 (Homo sapiens), Q5S007 [G2019S]; assay: Inhibition of LRKK2 G2019S mutant at 10 uM
[10] = molecular target: BDNF/NT-3 growth factors receptor (Homo sapiens) (UniProt Q16620); assay: Inhibition of NTRK2 at 10 uM
[11] = molecular target: Tyrosine-protein kinase ABL1 (Homo sapiens) (UniProt P00519); assay: Inhibition of ABL1 […] mutant at 10 uM
[12] = molecular target: High affinity nerve growth factor receptor (Homo sapiens) (UniProt P04629); assay: Inhibition of NTRK1 at 10 uM
[13] = tested on: Platelet-derived growth factor receptor alpha (Homo sapiens), P16234 [V561D]; assay: Inhibition of PDGFRA V561D mutant at 10 uM
MDA-MB-231 = assay: Growth inhibition of human MDA-MB-231 cells after 72 hrs by ATPlite assay; assay type: functional; details: MDA-MB-231, 72 h
How it was run: (§1)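 Cells seeded at about 3000 per well, grown 24 h, then given fresh medium and test compound in triplicate at 0.5 to 100µM in DMSO (0.5% final). Exposure 72 h at 37 °C, 5% CO₂. Viability measured by ATPlite luminescence and normalized to DMSO-treated controls. GI50 obtained by curve fitting. HeLa cultured in DMEM/10% FBS; MCF7, MDA-MB-231 and PC3 cultured in RPMI+GlutaMAX/10% FBS.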

[14] = tested on: Proto-oncogene tyrosine-protein kinase receptor Ret (Homo sapiens), P07949 [V804L]; assay: Inhibition of RET V804L mutant at 10 uM
[15] = molecular target: Receptor-type tyrosine-protein kinase FLT3 (Homo sapiens) (UniProt P36888); assay: Inhibition of FLT3 at 10 uM
[16] = molecular target: Serine/threonine-protein kinase haspin (Homo sapiens) (UniProt Q8TF76); assay: Inhibition of GSG2 at 10 uM
[17] = molecular target: NUAK family SNF1-like kinase 1 (Homo sapiens) (UniProt O60285); assay: Inhibition of NUAK1 at 10 uM
[18] = molecular target: T1, 3-phosphoinositide-dependent protein kinase 1 (Homo sapiens, UniProt O15530); assay: Inhibition of PDK1 by Z'-LYTE kinase activity assay
T1 sequence (O15530 whole entry): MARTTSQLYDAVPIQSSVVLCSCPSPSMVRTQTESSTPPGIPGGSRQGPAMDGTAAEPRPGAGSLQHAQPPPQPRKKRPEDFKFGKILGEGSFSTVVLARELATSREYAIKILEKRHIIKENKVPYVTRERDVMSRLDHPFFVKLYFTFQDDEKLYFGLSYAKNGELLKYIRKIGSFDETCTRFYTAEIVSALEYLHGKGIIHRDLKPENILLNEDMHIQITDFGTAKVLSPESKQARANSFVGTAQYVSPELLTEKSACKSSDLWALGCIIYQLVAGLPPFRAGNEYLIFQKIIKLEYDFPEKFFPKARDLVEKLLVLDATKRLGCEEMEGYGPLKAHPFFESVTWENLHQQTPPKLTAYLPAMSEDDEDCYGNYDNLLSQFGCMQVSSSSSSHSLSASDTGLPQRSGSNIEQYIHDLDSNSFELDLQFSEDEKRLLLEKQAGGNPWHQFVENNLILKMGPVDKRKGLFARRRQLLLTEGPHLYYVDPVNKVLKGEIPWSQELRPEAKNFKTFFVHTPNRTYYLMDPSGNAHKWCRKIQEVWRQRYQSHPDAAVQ

[19] = tested on: Receptor-type tyrosine-protein kinase FLT3 (Homo sapiens), P36888 [D835Y]; assay: Inhibition of FLT3 D835Y mutant at 10 uM
[20] = molecular target: Vascular endothelial growth factor receptor 2 (Homo sapiens) (UniProt P35968); assay: Inhibition of KDR at 10 uM
[21] = molecular target: RAC-alpha serine/threonine-protein kinase (Homo sapiens) (UniProt P31749); assay: Inhibition of AKT1 by biochemical assay
MCF7 = assay: Growth inhibition of human MCF7 cells after 72 hrs by ATPlite assay; assay type: functional; details: MCF7, 72 h; how it was run: as §1
[22] = molecular target: NT-3 growth factor receptor (Homo sapiens) (UniProt Q16288); assay: Inhibition of NTRK3 at 10 uM
Plasma = assay: Metabolic stability in rat plasma assessed as compound remaining at 1 uM after 60 mins by Lc/Ms method; assay type: ADME, cell-free; details: 1 h
How it was run: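 Compound at 1 µM (2.5% DMSO final) in fresh rat plasma at 37 °C. Stopped at 0, 30 and 60 min with two volumes methanol plus internal standard, then LC-MS. Percent parent remaining relative to 0 min, from peak area ratios to internal standard. Duplicate runs, with a plasma-labile positive control.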

[23] = molecular target: Cyclin-dependent kinase 5/CDK5 activator 1 (Homo sapiens) (UniProt Q00535+Q15078); assay: Inhibition of CDK5/P25 at 10 uM; assay type: protein-complex assay
[24] = molecular target: Inhibitor of nuclear factor kappa-B kinase subunit alpha (Homo sapiens) (UniProt O15111); assay: Inhibition of IKKalpha at 10 uM
[25] = molecular target: Tyrosine-protein kinase SYK (Homo sapiens) (UniProt P43405); assay: Inhibition of SYK at 10 uM

Sequence of Mitogen-activated protein kinase kinase kinase kinase 4 (Homo sapiens) (O95819 2-1239 limits assumed): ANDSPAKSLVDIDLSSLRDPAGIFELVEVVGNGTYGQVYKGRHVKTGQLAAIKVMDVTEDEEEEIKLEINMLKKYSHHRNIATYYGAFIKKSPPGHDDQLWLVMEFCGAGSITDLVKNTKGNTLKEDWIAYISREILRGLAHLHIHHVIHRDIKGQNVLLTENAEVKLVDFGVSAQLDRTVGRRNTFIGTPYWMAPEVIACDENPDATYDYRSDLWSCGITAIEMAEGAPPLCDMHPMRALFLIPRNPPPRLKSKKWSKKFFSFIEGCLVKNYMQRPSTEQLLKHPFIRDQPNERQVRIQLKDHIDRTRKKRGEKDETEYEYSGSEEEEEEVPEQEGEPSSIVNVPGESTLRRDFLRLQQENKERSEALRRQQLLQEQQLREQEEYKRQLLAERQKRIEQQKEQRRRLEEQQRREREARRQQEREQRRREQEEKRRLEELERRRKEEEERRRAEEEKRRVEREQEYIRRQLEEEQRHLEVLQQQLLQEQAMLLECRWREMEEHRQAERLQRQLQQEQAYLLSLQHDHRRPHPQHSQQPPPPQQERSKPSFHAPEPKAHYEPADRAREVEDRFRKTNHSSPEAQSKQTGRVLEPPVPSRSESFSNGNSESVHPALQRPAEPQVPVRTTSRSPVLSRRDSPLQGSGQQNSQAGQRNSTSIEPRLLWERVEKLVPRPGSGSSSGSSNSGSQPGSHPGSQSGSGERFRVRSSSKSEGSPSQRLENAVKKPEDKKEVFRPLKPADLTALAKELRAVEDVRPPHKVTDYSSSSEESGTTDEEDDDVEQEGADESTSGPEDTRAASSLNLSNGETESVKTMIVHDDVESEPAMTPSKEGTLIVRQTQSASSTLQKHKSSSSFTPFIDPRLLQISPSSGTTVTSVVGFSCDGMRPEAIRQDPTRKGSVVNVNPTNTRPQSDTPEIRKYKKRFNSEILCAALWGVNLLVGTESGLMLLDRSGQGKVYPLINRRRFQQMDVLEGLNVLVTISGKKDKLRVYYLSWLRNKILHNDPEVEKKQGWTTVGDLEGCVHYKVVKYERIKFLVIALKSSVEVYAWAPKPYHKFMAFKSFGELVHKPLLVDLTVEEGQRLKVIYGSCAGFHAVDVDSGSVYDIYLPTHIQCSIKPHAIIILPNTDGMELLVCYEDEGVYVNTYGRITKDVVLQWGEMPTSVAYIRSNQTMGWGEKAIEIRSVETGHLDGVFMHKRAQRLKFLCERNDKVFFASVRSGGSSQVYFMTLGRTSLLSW
Sequence of High affinity nerve growth factor receptor (Homo sapiens) (P04629 33-796 limits assumed): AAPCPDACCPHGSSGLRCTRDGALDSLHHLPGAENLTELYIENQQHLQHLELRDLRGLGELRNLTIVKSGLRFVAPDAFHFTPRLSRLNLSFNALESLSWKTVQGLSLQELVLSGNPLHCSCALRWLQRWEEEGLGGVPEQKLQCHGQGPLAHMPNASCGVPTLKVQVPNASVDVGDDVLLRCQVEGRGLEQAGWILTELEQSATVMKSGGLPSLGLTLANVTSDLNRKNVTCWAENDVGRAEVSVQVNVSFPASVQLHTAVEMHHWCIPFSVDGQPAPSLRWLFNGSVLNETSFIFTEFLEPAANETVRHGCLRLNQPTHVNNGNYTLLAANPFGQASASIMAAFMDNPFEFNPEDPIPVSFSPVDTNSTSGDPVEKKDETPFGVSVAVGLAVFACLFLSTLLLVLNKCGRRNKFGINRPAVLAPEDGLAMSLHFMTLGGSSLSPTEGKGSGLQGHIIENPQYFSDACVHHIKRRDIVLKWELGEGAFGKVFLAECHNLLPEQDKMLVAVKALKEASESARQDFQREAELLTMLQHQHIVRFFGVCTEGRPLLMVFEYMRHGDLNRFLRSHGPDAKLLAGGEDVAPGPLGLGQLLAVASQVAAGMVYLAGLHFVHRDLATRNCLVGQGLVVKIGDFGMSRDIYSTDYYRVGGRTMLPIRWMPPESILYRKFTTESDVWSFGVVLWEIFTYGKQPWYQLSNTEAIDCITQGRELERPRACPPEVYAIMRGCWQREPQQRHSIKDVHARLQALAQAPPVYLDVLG
Sequence of Vascular endothelial growth factor receptor 3 (Homo sapiens) (P35916 whole entry): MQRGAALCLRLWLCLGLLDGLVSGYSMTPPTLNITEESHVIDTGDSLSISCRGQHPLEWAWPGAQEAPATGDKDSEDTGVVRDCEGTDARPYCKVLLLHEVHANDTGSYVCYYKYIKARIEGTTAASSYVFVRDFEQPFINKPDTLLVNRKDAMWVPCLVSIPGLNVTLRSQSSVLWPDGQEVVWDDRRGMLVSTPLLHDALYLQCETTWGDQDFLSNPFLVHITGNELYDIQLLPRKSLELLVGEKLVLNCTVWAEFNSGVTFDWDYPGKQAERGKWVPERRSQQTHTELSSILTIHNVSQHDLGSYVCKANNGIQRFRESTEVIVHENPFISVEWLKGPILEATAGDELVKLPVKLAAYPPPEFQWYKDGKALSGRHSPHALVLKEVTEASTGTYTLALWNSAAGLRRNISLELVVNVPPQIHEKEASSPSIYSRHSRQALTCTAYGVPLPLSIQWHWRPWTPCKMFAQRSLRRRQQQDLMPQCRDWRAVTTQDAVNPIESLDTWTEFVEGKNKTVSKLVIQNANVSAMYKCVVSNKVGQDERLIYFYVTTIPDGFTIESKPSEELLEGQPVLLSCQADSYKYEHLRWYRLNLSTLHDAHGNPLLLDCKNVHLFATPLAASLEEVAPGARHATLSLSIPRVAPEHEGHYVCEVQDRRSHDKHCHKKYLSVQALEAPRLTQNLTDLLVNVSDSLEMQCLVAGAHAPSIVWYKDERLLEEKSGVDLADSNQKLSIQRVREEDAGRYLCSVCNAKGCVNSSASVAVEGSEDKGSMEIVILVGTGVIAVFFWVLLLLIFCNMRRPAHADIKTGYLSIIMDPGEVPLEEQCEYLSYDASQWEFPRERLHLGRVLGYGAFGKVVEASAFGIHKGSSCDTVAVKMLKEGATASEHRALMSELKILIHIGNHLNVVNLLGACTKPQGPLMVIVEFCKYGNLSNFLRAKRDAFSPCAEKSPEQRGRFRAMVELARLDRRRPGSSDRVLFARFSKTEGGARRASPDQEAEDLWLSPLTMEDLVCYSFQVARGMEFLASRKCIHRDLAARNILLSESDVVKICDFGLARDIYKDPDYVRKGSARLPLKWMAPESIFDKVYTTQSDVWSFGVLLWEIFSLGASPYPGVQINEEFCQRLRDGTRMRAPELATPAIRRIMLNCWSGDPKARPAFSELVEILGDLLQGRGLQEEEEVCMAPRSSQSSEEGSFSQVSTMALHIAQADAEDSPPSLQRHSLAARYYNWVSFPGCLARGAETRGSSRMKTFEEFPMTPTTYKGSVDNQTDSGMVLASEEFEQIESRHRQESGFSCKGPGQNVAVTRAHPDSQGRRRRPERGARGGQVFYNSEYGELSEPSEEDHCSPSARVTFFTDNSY
Sequence of Serine/threonine-protein kinase haspin (Homo sapiens) (Q8TF76 whole entry): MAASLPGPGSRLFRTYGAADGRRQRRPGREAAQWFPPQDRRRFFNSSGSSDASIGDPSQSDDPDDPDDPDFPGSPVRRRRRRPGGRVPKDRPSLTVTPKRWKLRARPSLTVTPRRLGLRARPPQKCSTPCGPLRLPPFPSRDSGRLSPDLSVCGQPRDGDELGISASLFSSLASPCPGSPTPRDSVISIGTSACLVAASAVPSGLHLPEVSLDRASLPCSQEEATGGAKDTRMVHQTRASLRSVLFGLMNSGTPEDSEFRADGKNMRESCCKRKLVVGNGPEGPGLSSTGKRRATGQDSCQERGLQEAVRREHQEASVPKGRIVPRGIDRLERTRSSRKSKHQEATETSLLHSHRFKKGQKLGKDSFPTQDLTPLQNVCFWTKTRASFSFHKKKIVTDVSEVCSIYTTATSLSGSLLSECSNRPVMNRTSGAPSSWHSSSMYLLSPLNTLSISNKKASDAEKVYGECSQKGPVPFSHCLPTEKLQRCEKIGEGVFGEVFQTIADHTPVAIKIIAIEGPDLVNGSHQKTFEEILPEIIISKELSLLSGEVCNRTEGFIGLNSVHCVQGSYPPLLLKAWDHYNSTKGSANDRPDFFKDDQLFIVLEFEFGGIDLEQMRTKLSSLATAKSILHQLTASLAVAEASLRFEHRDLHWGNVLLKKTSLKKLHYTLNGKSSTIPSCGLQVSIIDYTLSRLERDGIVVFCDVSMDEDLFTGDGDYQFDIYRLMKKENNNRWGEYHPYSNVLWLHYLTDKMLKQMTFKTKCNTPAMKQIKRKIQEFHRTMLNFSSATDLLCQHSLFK
Sequence of Maternal embryonic leucine zipper kinase (Homo sapiens) (Q14680 whole entry, looked up): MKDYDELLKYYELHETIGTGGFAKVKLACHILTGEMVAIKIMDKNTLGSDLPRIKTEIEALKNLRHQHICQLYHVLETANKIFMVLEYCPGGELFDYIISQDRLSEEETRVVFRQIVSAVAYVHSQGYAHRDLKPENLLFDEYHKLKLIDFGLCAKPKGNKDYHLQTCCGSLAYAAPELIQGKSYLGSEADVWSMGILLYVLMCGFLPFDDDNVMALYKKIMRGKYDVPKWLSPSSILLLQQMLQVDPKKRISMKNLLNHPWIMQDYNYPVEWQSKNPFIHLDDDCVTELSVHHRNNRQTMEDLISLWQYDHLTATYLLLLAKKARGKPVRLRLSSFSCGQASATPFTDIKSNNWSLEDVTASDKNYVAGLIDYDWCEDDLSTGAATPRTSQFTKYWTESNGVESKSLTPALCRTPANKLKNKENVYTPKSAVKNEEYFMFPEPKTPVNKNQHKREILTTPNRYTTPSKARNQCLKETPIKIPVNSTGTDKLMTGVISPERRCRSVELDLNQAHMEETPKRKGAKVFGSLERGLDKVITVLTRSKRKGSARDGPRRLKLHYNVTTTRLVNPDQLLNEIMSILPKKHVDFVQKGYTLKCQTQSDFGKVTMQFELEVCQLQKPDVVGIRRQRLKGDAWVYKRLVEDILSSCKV

t1/2 (Liver microsomes): 35 min
inhibition [1]: > 50%
inhibition [2]: > 50%
inhibition [3]: > 50%
inhibition [4]: > 50%
inhibition [5]: > 50%
inhibition [6]: > 50%
inhibition [7]: > 50%
inhibition [8]: > 50%
inhibition [9]: > 50%
inhibition [10]: > 50%
inhibition [11]: > 50%
inhibition [12]: > 50%
inhibition [13]: > 50%
GI50 (MDA-MB-231): 7.84 µM
inhibition [14]: > 50%
inhibition [15]: > 50%
inhibition [16]: > 50%
inhibition [17]: > 50%
IC50 [18]: 3.87 µM
inhibition [19]: > 50%
inhibition [20]: > 50%
inhibition [21]: inactive
GI50 (MCF7): 2.58 µM
inhibition [22]: > 50%
Stability (Plasma): 97%
inhibition [23]: > 50%
inhibition [24]: > 50%
inhibition [25]: > 50%
Structure (SMILES): C(#Cc1n[nH]c2ccccc12)c1ccncc1
growth inhibition (GI) (U-87MG ATCC): Active
